Results taken from ChEMBL document CHEMBL4842326, “Design, synthesis and biological evaluation of 3, 4-disubstituted-imidazolidine-2, 5-dione derivatives as HDAC6 selective inhibitors” (Eur J Med Chem, 2021).

Tests used:
Histone deacetylase 1 = Histone deacetylase 1 (Homo sapiens, UniProt Q13547); assay: Inhibition of HDAC1 (unknown origin) using Ac-LeuGlyLys(Ac)-AMC as substrate preincubated for 10 mins followed by substrate addition and further incubated for incubated for 1 hrs by fluorescence microtiter plate reader assay
Histone deacetylase 8 = molecular target: T1, Histone deacetylase 8 (Homo sapiens, UniProt Q9BY41); assay: Inhibition of HDAC8 (unknown origin) using Ac-LeuGlyLys(tfa)-AMC as substrate preincubated for 10 mins followed by substrate addition and further incubated for incubated for 1 hrs by fluorescence microtiter plate reader assay
T1 sequence (Q9BY41 whole entry): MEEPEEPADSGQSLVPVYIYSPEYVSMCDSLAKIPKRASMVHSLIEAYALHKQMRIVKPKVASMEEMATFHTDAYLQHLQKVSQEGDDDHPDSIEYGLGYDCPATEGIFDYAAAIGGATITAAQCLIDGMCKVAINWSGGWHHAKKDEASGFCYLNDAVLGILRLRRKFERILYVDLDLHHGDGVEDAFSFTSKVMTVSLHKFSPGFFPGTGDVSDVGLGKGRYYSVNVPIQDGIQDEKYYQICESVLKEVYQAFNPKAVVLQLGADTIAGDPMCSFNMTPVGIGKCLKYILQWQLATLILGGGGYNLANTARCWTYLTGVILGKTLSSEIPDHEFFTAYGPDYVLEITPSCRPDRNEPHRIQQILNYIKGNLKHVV

KG-1 = assay: Antiproliferative activity against human KG-1 cells assessed as inhibition of cell proliferation after 48 hrs by MTT assay; format: functional, cell-based; conditions: KG-1, 48 h
Method in brief: (§1)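 Leukemia/myeloma lines grown in RPMI1640 with 10% FBS at 37 °C, 5% CO2; seeded at 3500–4000 cells/well, cultured overnight, then exposed to serial dilutions for 48 h.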

HEL = assay: Antiproliferative activity against human HEL cells assessed as inhibition of cell proliferation after 48 hrs by MTT assay; format: functional, cell-based; method in brief: as §1
Jurkat = assay: Antiproliferative activity against human Jurkat cells assessed as inhibition of cell proliferation after 48 hrs by MTT assay; format: functional, cell-based; method in brief: as §1
HL-60 [1] = assay: Antiproliferative activity against human HL-60 cells assessed as inhibition of cell proliferation after 48 hrs by MTT assay; format: functional, cell-based; conditions: HL-60, 48 h; method in brief: as §1
NCI-H929 = assay: Antiproliferative activity against human NCI-H929 cells assessed as inhibition of cell proliferation after 48 hrs by MTT assay; format: functional, cell-based; conditions: NCI-H929, 48 h; method in brief: as §1
[2] = molecular target: T2, Protein deacetylase HDAC6 (Homo sapiens) (UniProt Q9UBN7); assay: Inhibition of HDAC6 in human HL-60 cells assessed as increase in acetylation of alpha tubulin measured up to 24 hrs by Western blot analysis; format: cell-based; conditions: time hrs <=24
T2 sequence (whole entry): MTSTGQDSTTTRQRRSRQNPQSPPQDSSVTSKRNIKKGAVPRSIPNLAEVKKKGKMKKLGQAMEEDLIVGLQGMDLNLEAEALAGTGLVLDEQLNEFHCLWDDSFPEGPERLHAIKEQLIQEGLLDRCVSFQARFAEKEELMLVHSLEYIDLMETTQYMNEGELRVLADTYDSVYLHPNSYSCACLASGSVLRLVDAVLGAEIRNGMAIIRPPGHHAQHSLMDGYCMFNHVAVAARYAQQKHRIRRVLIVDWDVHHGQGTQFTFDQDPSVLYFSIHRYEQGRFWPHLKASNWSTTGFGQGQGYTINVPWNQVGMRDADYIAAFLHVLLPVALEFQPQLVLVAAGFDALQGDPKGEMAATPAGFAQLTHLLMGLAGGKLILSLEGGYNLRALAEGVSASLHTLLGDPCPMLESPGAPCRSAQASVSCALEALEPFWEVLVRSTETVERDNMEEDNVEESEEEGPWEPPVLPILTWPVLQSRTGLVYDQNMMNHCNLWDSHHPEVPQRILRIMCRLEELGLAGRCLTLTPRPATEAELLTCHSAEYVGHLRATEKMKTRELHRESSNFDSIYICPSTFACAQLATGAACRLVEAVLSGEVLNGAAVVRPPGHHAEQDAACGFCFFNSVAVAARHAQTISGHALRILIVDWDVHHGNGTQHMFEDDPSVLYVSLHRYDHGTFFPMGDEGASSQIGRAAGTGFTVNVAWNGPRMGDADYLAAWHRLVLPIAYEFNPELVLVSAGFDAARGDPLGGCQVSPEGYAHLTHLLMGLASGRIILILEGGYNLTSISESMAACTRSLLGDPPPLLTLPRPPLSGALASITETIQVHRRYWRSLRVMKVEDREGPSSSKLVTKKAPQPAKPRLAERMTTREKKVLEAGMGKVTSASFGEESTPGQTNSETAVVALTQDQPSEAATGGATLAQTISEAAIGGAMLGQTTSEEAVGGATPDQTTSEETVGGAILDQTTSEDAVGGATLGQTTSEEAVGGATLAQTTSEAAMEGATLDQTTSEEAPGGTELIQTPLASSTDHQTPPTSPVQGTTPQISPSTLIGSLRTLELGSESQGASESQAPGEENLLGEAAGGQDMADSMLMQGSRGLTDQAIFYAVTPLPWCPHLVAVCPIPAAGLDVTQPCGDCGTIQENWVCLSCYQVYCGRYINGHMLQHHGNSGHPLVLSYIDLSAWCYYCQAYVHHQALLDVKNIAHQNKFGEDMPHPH
Method in brief: (§2)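 HL-60 cells treated 12 h or 24 h, pelleted, lysed in RIPA with 1 mM PMSF on ice 30 min, cleared at 4 °C; lysates run on 12.5% SDS-PAGE, blotted to PVDF, blocked in 5% milk 1 h, probed overnight at 4 °C for acetyl-α-tubulin, acetyl-H3 and GAPDH, secondary 1 h, ECL detection.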

[3] = molecular target: T2, Protein deacetylase HDAC6 (Homo sapiens); assay: Inhibition of HDAC6 in human HL-60 cells assessed as increase in acetylation of alpha tubulin by Western blot analysis; format: cell-based; conditions: TDE = time-dependent effect; method in brief: as §2
HL-60 [4] = assay: Induction of apoptosis in human HL-60 cells assessed as early apoptotic cells at 3 uM after 48 hrs by Annexin V-FITC/propidium iodide staining based flow cytometric analysis (reference value: […]%); format: functional
HL-60 [5] = assay: Induction of apoptosis in human HL-60 cells assessed as necrotic cells at 3 uM after 48 hrs by Annexin V-FITC/propidium iodide staining based flow cytometric analysis (reference value: 0.017%); format: functional
Method in brief: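 HL-60 cells (1 × 10^6/well) exposed 48 h to compound dilutions, collected, PBS-washed, resuspended in Annexin V-FITC binding buffer, stained with propidium iodide and Annexin V-FITC for 15 min, then analysed by flow cytometry.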

HUVEC = assay: Cytotoxicity against human HUVEC cells assessed as decrease in cell viability after 48 hrs by MTT assay; format: cell-based
Method in brief: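 Normal cells: HUVECs in RPMI1640 with 10% FBS plus 0.1% heparin, GEC-1 in RPMI1640 with 10% FBS. Seeded 8 h, then treated with serial dilutions for 48 h; 0.5% MTT for 4 h, supernatant removed, DMSO added, absorbance read at 570 nm.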

Homo sapiens [6] = organism: Homo sapiens; assay: Selectivity ratio of IC50 for HDAC1 (unknown origin) to IC50 for HDAC6 (unknown origin)
Homo sapiens [7] = organism: Homo sapiens; assay: Selectivity ratio of IC50 for HDAC8 (unknown origin) to IC50 for HDAC6 (unknown origin)

Chain of Histone deacetylase 1 (Q13547 whole entry): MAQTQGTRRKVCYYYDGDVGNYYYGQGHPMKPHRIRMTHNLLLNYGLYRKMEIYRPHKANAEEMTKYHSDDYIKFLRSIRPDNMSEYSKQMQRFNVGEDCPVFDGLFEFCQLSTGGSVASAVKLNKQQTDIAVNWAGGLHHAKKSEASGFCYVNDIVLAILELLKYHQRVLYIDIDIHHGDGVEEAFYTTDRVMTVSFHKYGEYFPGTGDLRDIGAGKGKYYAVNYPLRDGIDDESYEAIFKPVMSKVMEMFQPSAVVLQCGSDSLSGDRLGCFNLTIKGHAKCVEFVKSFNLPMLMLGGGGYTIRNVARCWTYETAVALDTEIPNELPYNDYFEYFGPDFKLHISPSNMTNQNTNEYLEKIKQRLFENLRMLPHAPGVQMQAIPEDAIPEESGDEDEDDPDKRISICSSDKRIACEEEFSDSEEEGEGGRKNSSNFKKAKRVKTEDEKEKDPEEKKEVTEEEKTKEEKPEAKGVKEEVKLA

IC50 (Histone deacetylase 1): 11.6 µM | IC50 (Histone deacetylase 8): 3.44 µM | IC50 (Jurkat): 9.29 µM | IC50 (HL-60 [1]): 3.23 µM | IC50 (NCI-H929): 7.61 µM | inhibition [2]: Dose-Dependent Effect | inhibition [3]: Tde | Ratio IC50 (Homo sapiens [6]): 5540 | Ratio IC50 (Homo sapiens [7]): 1640
Structure (SMILES): O=C(NO)c1ccc(CN2C(=O)C(Cc3ccccc3)N(Cc3cccnc3)C2=O)cc1 (racemic)
IC50 (KG-1): 7.04 µM | IC50 (HEL): 4.58 µM | Activity (HL-60 [4]): 10.5% | Activity (HL-60 [5]): 0.035% | IC50 (HUVEC): 83.1 µM
